# Data as given in ChEMBL document CHEMBL4052700, “Synthesis and biological evaluation of JL-A7 derivatives as potent ABCB1 inhibitors” (Bioorg Med Chem, 2017).
# pIC50: −log10 of the molar value. Structures can show the parent of a compound that is named as a salt.
# How the values were obtained:
# Assay type in all cases: cell-based; call rule not given here
# K562/A02 = test: Cytotoxicity against human K562/A02 cells after 48 hrs by MTT assay; conditions: K562/A02, 48 h
# Summary of the method: (§1)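 K562 (parental) and K562/A02 (ADM-resistant, ABCB1-overexpressing) cells, 1×10^4/well, grown 24 h. A graded dose of compound in medium was added, then 48 h at 37 °C under 5% CO2. MTT was added for 4 h at 37 °C and absorbance read at 570 nm. IC50 was taken from dose–response curves.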
# K562 = test: Cytotoxicity against human K562 cells after 48 hrs by MTT assay; conditions: K562, 48 h; summary of the method: as §1
# [1] = biological target: T1, ATP-dependent translocase ABCB1 (Homo sapiens, UniProt P08183); test: Inhibition of ABCB1 in human K562/A02 cells assessed as potentiation of adriamycin-induced cytotoxicity by measuring reduction in ADR IC50 at 5 uM measured after 48 hrs by MTT assay relative to ADR alone
# Summary of the method: (§2)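 K562/A02 cells in RPMI 1640 with 10% FBS, 1×10^4/well, grown 24 h. Graded ADM was given with the modulator (0.025–5.0 µM), 48 h at 37 °C, 5% CO2. MTT 4 h, A570. ADM IC50 came from dose–response curves. RF = ADM IC50 without modulator / IC50 with modulator. Triplicates, three independent runs, mean ± SD.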
# [2] = biological target: T1, ATP-dependent translocase ABCB1; test: Inhibition of ABCB1 in human K562/A02 cells assessed as potentiation of adriamycin-induced cytotoxicity by measuring ADR IC50 treated for 48 hrs followed by compound washout measured immediately by MTT assay relative to ADR alone
# Summary of the method: (§3)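 Duration of reversal in K562/A02 cells. After modulator exposure, cells were tested without washout or after modulator removal followed by 0, 6, 12 or 24 h in drug-free medium. ADM IC50 was then found by MTT. RF = IC50 without modulator / IC50 with modulator. Two to three experiments, mean ± SD.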
# [3] = biological target: T1, ATP-dependent translocase ABCB1; test: Inhibition of ABCB1 in human K562/A02 cells assessed as potentiation of adriamycin-induced cytotoxicity by measuring ADR IC50 treated for 48 hrs followed by compound washout measured after 6 hrs by MTT assay relative to ADR alone; summary of the method: as §3
# [4] = biological target: T1, ATP-dependent translocase ABCB1; test: Inhibition of ABCB1 in human K562/A02 cells assessed as potentiation of adriamycin-induced cytotoxicity by measuring reduction in ADR IC50 measured after 48 hrs by MTT assay relative to ADR alone; summary of the method: as §2
# [5] = biological target: T1, ATP-dependent translocase ABCB1; test: Inhibition of ABCB1 in human K562/A02 cells assessed as potentiation of adriamycin-induced cytotoxicity by measuring ADR IC50 treated for 48 hrs followed by compound washout measured after 24 hrs by MTT assay relative to ADR alone; summary of the method: as §3
# [6] = biological target: T1, ATP-dependent translocase ABCB1; test: Inhibition of ABCB1 in human K562/A02 cells assessed as potentiation of adriamycin-induced cytotoxicity by measuring ADR IC50 treated for 48 hrs followed by compound washout measured after 12 hrs by MTT assay relative to ADR alone; summary of the method: as §3
# [7] = biological target: T1, ATP-dependent translocase ABCB1; test: Inhibition of ABCB1 in human K562/A02 cells assessed as potentiation of adriamycin-induced cytotoxicity by measuring reduction in ADR IC50 at 5 uM measured after 48 hrs by MTT assay relative to tariquidar
# [8] = biological target: T1, ATP-dependent translocase ABCB1; test: Inhibition of ABCB1 in human K562/A02 cells assessed as potentiation of adriamycin-induced cytotoxicity by measuring reduction in ADR IC50 at 0.1 uM measured after 48 hrs by MTT assay relative to ADR alone; summary of the method: as §2
# [9] = biological target: T1, ATP-dependent translocase ABCB1; test: Inhibition of ABCB1 in human K562/A02 cells assessed as rhodamine123 efflux after 90 mins by flow cytometric analysis (reference value: 0.0231 +/- 0.0058 /s); conditions: 1.5 h
# [10] = biological target: T1, ATP-dependent translocase ABCB1; test: Inhibition of ABCB1 in human K562/A02 cells assessed as increase in adriamycin accumulation pretreated for 60 mins followed by ADR addition after 90 mins by fluorescence spectrophotometric method; conditions: 1.5 h
# Summary of the method: (§4)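 ADM was then added at 20 µM for 90 min. Cells were washed three times with PBS at 4 °C. Retained intracellular ADM mean fluorescence intensity was read by fluorescence spectrophotometer. Three independent experiments, mean ± SD.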
# [11] = biological target: T1, ATP-dependent translocase ABCB1; test: Inhibition of ABCB1 in human K562/A02 cells assessed as potentiation of adriamycin-induced cytotoxicity by measuring reduction in ADR IC50 at 0.5 uM measured after 48 hrs by MTT assay relative to ADR alone; summary of the method: as §2
# [12] = biological target: T1, ATP-dependent translocase ABCB1; test: Potency index, ratio of compound effect to verapamil effect for inhibition of ABCB1 in human K562/A02 cells assessed as increase in adriamycin accumulation at 5 uM; summary of the method: as §4
# [13] = biological target: T1, ATP-dependent translocase ABCB1; test: Inhibition of ABCB1 in human K562/A02 cells assessed as increase in doxorubicin accumulation after 90 mins by rhodamine123 staining based flow cytometric analysis; conditions: 1.5 h
# [14] = biological target: T1, ATP-dependent translocase ABCB1; test: Inhibition of ABCB1 in human K562/A02 cells assessed as increase in adriamycin accumulation at 0.5 to 2.5 uM pretreated for 60 mins followed by ADR addition after 90 mins by fluorescence spectrophotometric method; conditions: 1.5 h; summary of the method: as §4
# [15] = biological target: T1, ATP-dependent translocase ABCB1; test: Inhibition of ABCB1 in human K562/A02 cells assessed as potentiation of adriamycin-induced cytotoxicity by measuring reduction in ADR IC50 at 5 uM measured after 48 hrs by MTT assay relative to JL-A7
# [16] = biological target: T1, ATP-dependent translocase ABCB1; test: Inhibition of ABCB1 in human K562/A02 cells assessed as potentiation of adriamycin-induced cytotoxicity by measuring reduction in ADR IC50 at 5 uM measured after 48 hrs by MTT assay relative to verapamil
# [17] = biological target: T1, ATP-dependent translocase ABCB1; test: Inhibition of ABCB1 in human K562/A02 cells assessed as potentiation of adriamycin-induced cytotoxicity by measuring reduction in ADR IC50 at 1 uM measured after 48 hrs by MTT assay relative to ADR alone; summary of the method: as §2
# [18] = biological target: T1, ATP-dependent translocase ABCB1; test: Inhibition of ABCB1 in human K562/A02 cells assessed as potentiation of adriamycin-induced cytotoxicity by measuring reduction in ADR IC50 at 0.25 uM measured after 48 hrs by MTT assay relative to ADR alone; summary of the method: as §2
# [19] = biological target: T1, ATP-dependent translocase ABCB1; test: Inhibition of ABCB1 in human K562/A02 cells assessed as potentiation of adriamycin-induced cytotoxicity by measuring reduction in ADR IC50 at 0.05 uM measured after 48 hrs by MTT assay relative to ADR alone; summary of the method: as §2
# [20] = biological target: T1, ATP-dependent translocase ABCB1; test: Inhibition of ABCB1 in human K562/A02 cells assessed as potentiation of adriamycin-induced cytotoxicity measured after 48 hrs by MTT assay; summary of the method: as §2
# [21] = biological target: T1, ATP-dependent translocase ABCB1; test: Inhibition of ABCB1 in human K562/A02 cells assessed as potentiation of adriamycin-induced cytotoxicity by measuring reduction in ADR IC50 at 2.5 uM measured after 48 hrs by MTT assay relative to ADR alone; summary of the method: as §2
# [22] = biological target: T1, ATP-dependent translocase ABCB1; test: Inhibition of ABCB1 in human K562/A02 cells assessed as potentiation of adriamycin-induced cytotoxicity by measuring reduction in ADR IC50 at 0.025 uM measured after 48 hrs by MTT assay relative to ADR alone; summary of the method: as §2
# T1 sequence (P08183 whole entry): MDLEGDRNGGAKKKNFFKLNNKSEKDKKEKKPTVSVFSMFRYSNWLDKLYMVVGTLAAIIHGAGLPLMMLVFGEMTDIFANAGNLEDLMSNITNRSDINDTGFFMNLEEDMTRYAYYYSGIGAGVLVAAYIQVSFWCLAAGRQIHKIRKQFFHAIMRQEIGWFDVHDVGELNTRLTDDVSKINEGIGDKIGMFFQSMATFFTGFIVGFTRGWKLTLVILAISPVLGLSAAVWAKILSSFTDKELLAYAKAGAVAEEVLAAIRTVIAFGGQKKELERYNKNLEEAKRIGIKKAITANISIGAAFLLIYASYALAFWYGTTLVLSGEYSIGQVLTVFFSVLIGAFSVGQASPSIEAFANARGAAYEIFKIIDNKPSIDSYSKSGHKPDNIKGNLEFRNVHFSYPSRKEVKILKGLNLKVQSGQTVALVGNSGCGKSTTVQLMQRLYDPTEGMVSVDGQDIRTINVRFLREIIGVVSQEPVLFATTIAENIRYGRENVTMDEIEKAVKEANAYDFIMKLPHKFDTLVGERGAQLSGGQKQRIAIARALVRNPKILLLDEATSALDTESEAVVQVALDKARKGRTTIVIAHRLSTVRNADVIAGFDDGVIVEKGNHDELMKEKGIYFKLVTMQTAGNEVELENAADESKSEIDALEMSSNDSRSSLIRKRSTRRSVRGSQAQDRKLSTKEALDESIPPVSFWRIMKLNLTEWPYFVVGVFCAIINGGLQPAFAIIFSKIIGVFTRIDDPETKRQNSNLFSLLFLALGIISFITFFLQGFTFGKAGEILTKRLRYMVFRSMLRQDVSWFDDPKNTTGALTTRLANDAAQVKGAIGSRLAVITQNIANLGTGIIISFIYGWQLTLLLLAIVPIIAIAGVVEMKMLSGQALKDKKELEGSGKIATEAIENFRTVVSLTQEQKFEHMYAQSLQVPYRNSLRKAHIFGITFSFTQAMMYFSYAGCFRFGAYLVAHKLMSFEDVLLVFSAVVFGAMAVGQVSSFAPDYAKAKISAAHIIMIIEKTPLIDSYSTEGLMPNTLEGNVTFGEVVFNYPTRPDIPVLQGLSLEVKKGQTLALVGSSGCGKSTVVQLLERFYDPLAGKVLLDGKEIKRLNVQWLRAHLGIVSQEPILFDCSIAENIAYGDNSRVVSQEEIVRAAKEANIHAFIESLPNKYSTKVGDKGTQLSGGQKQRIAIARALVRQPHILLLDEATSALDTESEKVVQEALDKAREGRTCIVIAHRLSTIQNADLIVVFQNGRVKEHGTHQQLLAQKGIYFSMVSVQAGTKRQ
compound,measurement,setting,value
COc1cc2c(cc1OC)CN(CCn1cc(COc3ccccc3NC(=O)c3ccc(C(C)(C)C)cc3)nn1)CC2,pIC50,K562/A02,< 4.00
same,pIC50,K562,< 4.00
same,fold change (FC),[1],28.2
COc1cc2c(cc1OC)CN(CCc1ccc(NC(=O)c3cc(OC)c(OC)cc3NC(=O)c3cnc4ccccc4c3)cc1)CC2,pIC50,K562/A02,4.57
same,fold change (FC),[2],16.86
same,fold change (FC),[3],10.37
same,fold change (FC),[4],31.98
same,fold change (FC),[5],3.55
same,fold change (FC),[6],6.1
same,pIC50,K562,4.50
same,fold change (FC),[1],49.1
COc1cc2c(cc1OC)CN(CCn1cc(COc3ccccc3C(=O)Nc3cccc([N+](=O)[O-])c3)nn1)CC2,pIC50,K562/A02,< 4.00
same,pIC50,K562,< 4.00
same,fold change (FC),[1],3.5
CCCCc1ccc(NC(=O)c2ccccc2OCc2cn(CCN3CCc4cc(OC)c(OC)cc4C3)nn2)cc1,pIC50,K562/A02,< 4.00
same,pIC50,K562,< 4.00
same,fold change (FC),[1],15.5
COc1ccc(NC(=O)c2ccccc2OCc2cn(CCN3CCc4cc(OC)c(OC)cc4C3)nn2)cc1OC,pIC50,K562/A02,< 4.00
same,pIC50,K562,< 4.00
same,fold change (FC),[1],12.4
COc1cccc(NC(=O)c2ccccc2OCc2cn(CCN3CCc4cc(OC)c(OC)cc4C3)nn2)c1,pIC50,K562/A02,< 4.00
same,pIC50,K562,< 4.00
same,fold change (FC),[1],5.6 to 11.1
COc1cc2c(cc1OC)CN(CCn1cc(COc3ccccc3C(=O)Nc3cccc(Cl)c3)nn1)CC2,pIC50,K562/A02,< 4.00
same,pIC50,K562,4.06
same,fold change (FC),[1],4.3
COc1cc2c(cc1OC)CN(CCn1cc(COc3ccccc3C(=O)Nc3ccc(C)cc3)nn1)CC2,pIC50,K562/A02,< 4.00
same,pIC50,K562,< 4.00
same,fold change (FC),[1],12.6
COc1cc2c(cc1OC)CN(CCn1cc(COc3ccccc3C(=O)Nc3cccc(C)c3)nn1)CC2,pIC50,K562/A02,< 4.00
same,pIC50,K562,< 4.00
same,fold change (FC),[1],8
COc1cc2c(cc1OC)CN(CCn1cc(COc3ccccc3C(=O)Nc3ccc(OC(F)(F)F)cc3)nn1)CC2,pIC50,K562/A02,< 4.00
same,pIC50,K562,< 4.00
same,fold change (FC),[1],21.4
COc1cc2c(cc1OC)CN(CCn1cc(COc3ccccc3C(=O)Nc3ccccc3[N+](=O)[O-])nn1)CC2,pIC50,K562/A02,< 4.00
same,pIC50,K562,< 4.00
same,fold change (FC),[1],3.6
COc1cc2c(cc1OC)CN(CCn1cc(COc3ccccc3C(=O)Nc3ccccc3)nn1)CC2,pIC50,K562/A02,< 4.00
same,pIC50,K562,< 4.00
same,fold change (FC),[1],3.8
COc1cc2c(cc1OC)CN(CCn1cc(COc3ccccc3C(=O)Nc3ccc([N+](=O)[O-])cc3)nn1)CC2,pIC50,K562/A02,< 4.00
same,pIC50,K562,< 4.00
same,fold change (FC),[1],4.6
COc1cc2c(cc1OC)CN(CCn1cc(COc3ccccc3C(=O)Nc3ccc(Cl)cc3)nn1)CC2,pIC50,K562/A02,< 4.00
same,pIC50,K562,< 4.00
same,fold change (FC),[1],14
COc1cc2c(cc1OC)CN(CCn1cc(COc3ccccc3C(=O)Nc3ccc(C(C)(C)C)cc3)nn1)CC2,fold change (FC),[7],<= 31.4
same,fold change (FC),[8],1.6
same,K,[9],0.0067 s⁻¹
same,inhibition (INH),[10],Dose-dependent effect
same,fold change (FC),[11],3.9
same,Ratio,[12],1.4
same,inhibition (INH),[13],Dose-dependent effect
same,pIC50,K562/A02,< 4.00
same,fold change (FC),[2],11.83
same,fold change (FC),[3],8.16
same,inhibition (INH),[14],Active
same,fold change (FC),[4],40.34
same,fold change (FC),[5],2.96
same,fold change (FC),[6],4.93
same,fold change (FC),[15],<= 31.4
same,fold change (FC),[16],<= 31.4
same,fold change (FC),[17],7.5
same,fold change (FC),[18],2.4
same,fold change (FC),[19],1.4
same,inhibition (INH),[20],Dose-dependent effect
same,pIC50,K562,< 4.00
same,fold change (FC),[21],13.5
same,fold change (FC),[1],33.5
same,fold change (FC),[22],1.4
COc1cc2c(cc1OC)CN(CCn1cc(COc3ccccc3C(=O)Nc3ccccc3C)nn1)CC2,pIC50,K562/A02,< 4.00
same,pIC50,K562,< 4.00
same,fold change (FC),[1],4.4
COc1ccc(NC(=O)c2ccccc2OCc2cn(CCN3CCc4cc(OC)c(OC)cc4C3)nn2)cc1,pIC50,K562/A02,< 4.00
same,pIC50,K562,4.10
same,fold change (FC),[1],11.6
COc1cc2c(cc1OC)CN(CCn1cc(COc3ccccc3C(=O)Nc3cc(OC)c(OC)c(OC)c3)nn1)CC2,pIC50,K562/A02,< 4.00
same,pIC50,K562,< 4.00
same,fold change (FC),[1],3
COc1cc2c(cc1OC)CN(CCn1cc(COc3ccccc3C(=O)Nc3ccc(F)cc3)nn1)CC2,pIC50,K562/A02,< 4.00
same,pIC50,K562,< 4.00
same,fold change (FC),[1],11.7
COc1ccc(CCN(C)CCCC(C#N)(c2ccc(OC)c(OC)c2)C(C)C)cc1OC (stereo not drawn),inhibition (INH),[13],Dose-dependent effect
same,inhibition (INH),[14],Active
COc1cccc2c1C(=O)c1c(O)c3c(c(O)c1C2=O)C[C@@](O)(C(=O)CO)C[C@@H]3O[C@H]1C[C@H](N)[C@H](O)[C@H](C)O1 [DOXORUBICIN HYDROCHLORIDE],pIC50,K562/A02,4.01
same,pIC50,K562,5.37
same,fold change (FC),[1],1
